{"data": "Measurements from different studies", "target": "Casein kinase I isoform gamma-1 (CSNK1G1, Homo sapiens, UniProt Q9HCP0)", "note": "Compare with care: the assays were run in different laboratories."}
{"SMILES": "C=CC(=O)Nc1cc(Nc2nccc(Nc3cc(Cl)c(F)cc3C(C)(C)O)n2)c(OC)cc1N1CC[C@@H](N(C)C)C1", "assay": "enzyme activity, inhibitor", "conditions": "1 µM", "quantity": "inhibition", "value": "15%"}
{"SMILES": "Cc1ccc(C(=O)Nc2ccc(CN3CCN(C)CC3)c(C(F)(F)F)c2)cc1C#Cc1cnc2cccnn12", "assay": "enzyme activity, inhibitor", "conditions": "23.5 nM", "quantity": "remaining activity", "value": "89%"}
{"SMILES": "O=C(O)[C@H]1[C@H](Cn2nnc3ccccc3c2=O)CC[C@@H]1C(=O)c1ccc(OCCC2CCOCC2)cc1", "assay": "cell-free assay, competition with immobilised ligand", "conditions": "1 µM", "quantity": "remaining binding", "value": "94%"}
{"SMILES": "COc1cc2ncnc(Nc3ccc(Oc4ccccc4)cc3C)c2cc1OC", "assay": "enzyme activity, inhibitor", "conditions": "1 µM", "quantity": "inhibition", "value": "8%"}
{"SMILES": "CCc1ccccc1C(=O)Nc1n[nH]c2c(C)c(F)c(C3C(C#N)=C(C)N(C)C(C)=C3C#N)cc12", "assay": "cell-free assay, competition with immobilised ligand", "conditions": "1 µM", "quantity": "remaining binding", "value": "95%"}
{"SMILES": "CC(C)(O)[C@H]1CC[C@H](Nc2ccc3ncc(-c4cccc(C(F)(F)F)c4)n3n2)CC1", "assay": "enzyme activity, inhibitor", "conditions": "1 µM", "quantity": "remaining activity", "value": "93%"}
{"SMILES": "COc1cc2ncnc(Nc3ccc(F)c(Cl)c3)c2cc1OCCCN1CCOCC1", "assay": "cell-free assay", "conditions": "0.5 µM", "quantity": "remaining signal", "value": "99.5%"}
{"SMILES": "CS(=O)(=O)N1CCCC(NC(=O)[C@H](CCC2CCCCC2)NC(=O)c2ccc(CNC(=O)c3cnc4ccccn34)cc2)C1 (some centres unmarked)", "assay": "cell-free assay, competition with immobilised ligand", "conditions": "0.1 µM", "quantity": "remaining binding", "value": "100%"}
{"SMILES": "O=C1NC(=O)c2cc(Nc3ccc(F)cc3)c(Nc3ccc(F)cc3)cc21", "assay": "cell-free assay", "conditions": "0.5 µM", "quantity": "remaining signal", "value": "96.3%"}
{"SMILES": "O=C(Nc1cnn(-c2csc(C(=O)NC3COC3)c2)c1)Nc1ccccc1Cl", "assay": "enzyme activity, inhibitor", "conditions": "5 µM", "quantity": "remaining activity", "value": "99%"}
{"SMILES": "CNC(=O)c1cc(Oc2ccc(NC(=O)Nc3ccc(Cl)c(C(F)(F)F)c3)cc2)ccn1", "assay": "enzyme activity, inhibitor", "conditions": "0.3 µM", "quantity": "inhibition", "value": "-16%"}
{"SMILES": "CCS(=O)(=O)c1cc2cc(C[C@@](O)(CC(C)(C)c3ccc(F)cc3C(N)=O)C(F)(F)F)[nH]c2cn1", "assay": "cell-free assay, competition with immobilised ligand", "conditions": "1 µM", "quantity": "remaining binding", "value": "100%"}
{"SMILES": "CC(C)c1ccc(NC(=O)c2cccs2)c(-c2nc3ccccc3[nH]c2=O)c1", "assay": "enzyme activity, inhibitor", "conditions": "1 µM", "quantity": "activity vs control", "value": "102%"}
{"SMILES": "CC(C)(C)c1nc2c(s1)c1nc(N)ncc1c1ccc(NS(=O)(=O)c3c(F)cccc3F)c(F)c12", "assay": "enzyme activity, inhibitor, radiometric", "conditions": "1 µM", "quantity": "remaining activity", "value": "63%"}
{"SMILES": "C[C@H](c1cccc(C#N)c1)n1cc(Cl)cc(C(N)=O)c1=N", "assay": "cell-free assay, competition with immobilised ligand", "conditions": "1 µM", "quantity": "remaining binding", "value": "96%"}
{"SMILES": "C[C@@H]1CCN(C(=O)CC#N)C[C@@H]1N(C)c1ncnc2[nH]ccc12", "assay": "cell-free assay, inhibitor", "conditions": "0.5 µM", "quantity": "remaining signal", "value": "101%"}
{"SMILES": "Cc1ccc(Nc2nccc(N(C)c3ccc4c(C)n(C)nc4c3)n2)cc1S(N)(=O)=O", "assay": "enzyme activity, inhibitor", "conditions": "10 µM", "quantity": "inhibition", "value": "-8%"}
{"SMILES": "COc1cc(Cl)c(C(=O)N[C@@H](CN[C@H]2CC[C@@H](N)CC2)Cc2ccc(C#N)cc2)cc1-c1ccc(CN[C@H](C)c2ccc(C)cc2)o1", "assay": "enzyme activity, inhibitor", "conditions": "1 µM", "quantity": "remaining activity", "value": "87%"}
{"SMILES": "Cc1nc(N2CC[C@@H](O)C2)ncc1-c1cc(C(F)(F)F)cc2[nH]ncc12", "assay": "cell-free assay, competition with immobilised ligand", "conditions": "1 µM", "quantity": "remaining binding", "value": "78%"}
{"SMILES": "CCCS(=O)(=O)Nc1ccc(F)c(C(=O)c2c[nH]c3ncc(-c4ccc(Cl)cc4)cc23)c1F", "assay": "enzyme activity, inhibitor", "conditions": "1 µM", "quantity": "inhibition", "value": "< 10%"}
